The source of these data is ChEMBL document CHEMBL1121566, “Synthesis and aldose reductase inhibitory activity of 7-sulfamoylxanthone-2-carboxylic acids” (J Med Chem, 1980).

Each structure is given as a SMILES string. Calls of active or inactive are those of the source. No cut-off for these calls is given here.

Test [1] has as its target Aldo-keto reductase family 1 member B1 (Oryctolagus cuniculus) (UniProt P15122). In words: Antiallergic agent with Aldose reductase Inhibitory Activity at 10E-5 M concentration. Put shortly:
(§1)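 Enzyme was from frozen rabbit lenses, homogenized in water and spun at 10000g. The 50–75% ammonium sulfate fraction was dissolved in 0.05 M NaCl. The assay used 0.067 M phosphate pH 6.0 and 2 × 10^-5 M NADPH, and was started with 5 × 10^-4 M D,L-glyceraldehyde (final). NADPH loss was followed at 340 nm for 2 min at 37 °C. Inhibitors were dissolved in minimal 0.1 N NaOH and diluted with water.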

Test [2] shares this target. As to the kind of experiment: Antiallergic agent with Aldose reductase Inhibitory Activity at 10E-6 M concentration. The gist of the method: as §1
Test [3] shares this target. In words: Percent inhibition of rabbit lens aldose reductase in vitro at 10E-4 M concentration. Put shortly: as §1
The test system of test [4] is Aldose reductase (Oryctolagus cuniculus). As to the kind of experiment: In vitro inhibitory activity towards rabbit lens aldose reductase; Active.

One may read the inhibition as the share of the control response that was lost under treatment. Consider `O=C(O)c1ccc2oc3ccc(S(=O)(=O)NCCO)cc3c(=O)c2c1`, for which the inhibition in test [1] turned out to be 38%; in test [2], 0%; in test [3] it was 79%.
The like results for `CC(C)NS(=O)(=O)c1ccc2oc3ccc(C(=O)O)cc3c(=O)c2c1` were, in that order, 30%, 0% and 72%.
On to `CC(O)c1ccc2oc3ccc(C(=O)O)cc3c(=O)c2c1` (stereo not given), for which the inhibition in test [1] stood at 10%; in test [2] it was 10%; in test [3], 50%.
On to `O=C(O)c1ccc2oc3ccc(OCC(O)CO)cc3c(=O)c2c1` (stereo not given), for which the inhibition in test [1] is 46%; in test [2], 8%; in test [3] it was 88%.
Taken in the same sequence, the figures for `CNS(=O)(=O)c1ccc2oc3ccc(C(=O)O)cc3c(=O)c2c1` were 40%, 25% and 75%.
Regarding `O=C(O)c1ccc2oc3ccc(S(=O)(=O)O)cc3c(=O)c2c1`, the values for the inhibition in test [1], in test [2] and in test [3] were 43%, 0% and 70%, respectively.
The like results for `COCC[S+]([O-])c1ccc2oc3ccc(C(=O)O)cc3c(=O)c2c1` (stereo not given) were, in that order, 12%, 4% and 65%.
Taken in the same sequence, the figures for `O=C(O)c1ccc2oc3ccc(S(=O)(=O)N(CCO)CCO)cc3c(=O)c2c1` were 49%, 2% and 89%.
Taken in the same sequence, the figures for `O=C(O)c1ccc2oc3ccc(S(=O)(=O)CCO)cc3c(=O)c2c1` were 77%, 50% and 96%.
As for `O=C(O)c1ccc2oc3ccccc3c(=O)c2c1`, the results for the inhibition in test [1], in test [2] and in test [3] were 10%, 0% and 20%, respectively.
For `CN(CCO)S(=O)(=O)c1ccc2oc3ccc(C(=O)O)cc3c(=O)c2c1`, the inhibition entry in test [4] was “Active”. For the same compound, the inhibition in test [1] worked out at 96%; in test [2], 83%; in test [3] it was 100%.
Regarding `COC(C)c1ccc2oc3ccc(C(=O)O)cc3c(=O)c2c1` (stereo not given), the inhibition was determined as 6% in test [1], 0% in test [2] and 70% in test [3].
Taken in the same sequence, the figures for `O=C(O)c1ccc2oc3ccc([S+]([O-])CCO)cc3c(=O)c2c1` (stereo not given) were 50%, 17% and 87%.
Taken in the same sequence, the figures for `C[S+]([O-])c1ccc2oc3ccc(C(=O)O)cc3c(=O)c2c1` (stereo not given) were 20%, 0% and 63%.
The like results for `CCN(C)S(=O)(=O)c1ccc2oc3ccc(C(=O)O)cc3c(=O)c2c1` were, in that order, 81%, 23% and 92%.
Take `O=C(O)c1ccc2oc3ccc(S(=O)(=O)N4CCCC4)cc3c(=O)c2c1`: the inhibition in test [1] amounted to 46%; in test [2], 0%; in test [3], 85%.
Taken in the same sequence, the figures for `O=C(O)c1ccc2oc3ccc(S(=O)(=O)N4CCOCC4)cc3c(=O)c2c1` were 6%, 0% and 76%.
For `O=c1c(O)c(-c2ccc(O)c(O)c2)oc2cc(O)cc(O)c12`, the values for the inhibition in test [1] and in test [2] were 52% and 9%, respectively.
Turning to `NS(=O)(=O)c1ccc2oc3ccc(C(=O)O)cc3c(=O)c2c1`, the inhibition in test [1] stood at 20%; in test [2] it was 10%; in test [3] it was 70%.
Turning to `CC(C)N(C)S(=O)(=O)c1ccc2oc3ccc(C(=O)O)cc3c(=O)c2c1`, the inhibition in test [1] was 69%; in test [2], 17%; in test [3], 89%.
Take `CN(C)S(=O)(=O)c1ccc2oc3ccc(C(=O)O)cc3c(=O)c2c1`: the inhibition result in test [4] was “Active”. For the same compound, the inhibition came out at 87% in test [1], 67% in test [2] and 94% in test [3].
With `CC(C)CN(C)S(=O)(=O)c1ccc2oc3ccc(C(=O)O)cc3c(=O)c2c1`, the results for the inhibition in test [1], in test [2] and in test [3] were 75%, 25% and 95%, respectively.
`O=C(O)c1ccc2oc3ccc(SCCO)cc3c(=O)c2c1`: the inhibition amounted to 65% in test [1], 7% in test [2] and 93% in test [3].
